Results as given in ChEMBL document CHEMBL1149756, “Synthesis and antiprotozoal activities of simplified analogs of naphthylisoquinoline alkaloids” (Eur J Med Chem, 2008).
Values after ≈ are worked out from the molar mass of the structure shown. Active and inactive are the calls of the source. The rule behind the calls is not given here.

Assays:
L6 = experiment: Cytotoxicity against rat L6 cells after 4 days; assay type: cell-based; details: L6, 96 h
Outline: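 Non-infected L6 cells seeded at 2000 cells/well in RPMI 1640, 10% FBS, 2 mM L-glutamine, exposed to serial drug dilutions 4 d at 37 °C, 5% CO₂. […] after 2–4 h. IC50 from sigmoidal inhibition curve; means of at least two independent assays in duplicate.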

[1] = Therapeutic index, ratio of IC50 for rat L6 cells to IC50 for Leishmania donovani; assay type: cell-based; details: read-out: Ratio IC50
Leishmania donovani [2] = experiment: Antileishmanial activity against Leishmania donovani infected in mouse peritoneal macrophages after 96 hrs; assay type: functional, organism-based
Outline: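 L. donovani amastigotes from axenic culture grown at pH 5.4, 1.2 × 10⁵ per well added to macrophages; free amastigotes removed after 4 h and medium replaced. Compound dilutions added next day, 96 h incubation. Slides methanol-fixed 10 min, stained with 10% Giemsa; infected and non-infected macrophages counted, infection rates versus controls. Means of at least two independent assays in duplicate.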

Trypanosoma cruzi = experiment: Antitrypanosomal activity against Trypanosoma cruzi Tulahuen C2C4 trypomastigotes infected in rat L6 cells after 4 days
Leishmania donovani [3] = experiment: Antileishmanial activity against Leishmania donovani axenic amastigotes
[4] = Therapeutic index, ratio of IC50 for rat L6 cells to IC50 for Trypanosoma cruzi
[5] = Therapeutic index, ratio of IC50 for rat L6 cells to IC50 for Trypanosoma cruzi C2C4; assay type: cell-based; details: read-out: Ratio IC50
Leishmania donovani [6] = experiment: Antileishmanial activity against Leishmania donovani amastigotes infected in mouse peritoneal macrophages after 96 hrs

IC50 (Leishmania donovani [2]) | IC50 (Trypanosoma cruzi) | IC50 (Leishmania donovani [6]) | Compound | IC50 (L6) | selectivity ratio [1] | Activity (Leishmania donovani [3]) | selectivity ratio [4] | selectivity ratio [5]
3.87 µg/mL (≈ 9.49 µM) | 5.2 µg/mL (≈ 12.8 µM) |  | COc1ccc(I)c2c1CN(Cc1ccccc1)C(C)(C)C2 | 30 µg/mL (≈ 73.7 µM) | 7.8 | inactive | 5.77 | 
1.02 µg/mL (≈ 2.34 µM) | 3.7 µg/mL (≈ 8.46 µM) | 2.4 µg/mL (≈ 5.49 µM) | COc1cc(OC)c2c(c1I)CC(C)(C)N(Cc1ccccc1)C2 | 66 µg/mL (≈ 151 µM) | 64.5 |  | 17.8 | 27.5
> 5 µg/mL | 59.1 µg/mL (≈ 270 µM) | 18.3 µg/mL (≈ 83.5 µM) | COc1cc2c(c(OC)c1)C=NC(C)(C)C2 | > 90 µg/mL |  |  |  | 
0.349 µg/mL (≈ 0.96 µM) | 5.5 µg/mL (≈ 15.1 µM) | 5.2 µg/mL (≈ 14.3 µM) | COc1cc(OC)c(-c2ccc(O)c3ccccc23)c2c1CNC(C)(C)C2 | 8.4 µg/mL (≈ 23.1 µM) | 24.1 |  | 1.53 | 1.62
0.424 µg/mL (≈ 1.09 µM) | 5.8 µg/mL (≈ 14.9 µM) | 4.2 µg/mL (≈ 10.8 µM) | COc1cc(OC)c2c(c1Br)CC(C)(C)N(Cc1ccccc1)C2 | 84.8 µg/mL (≈ 217 µM) | 200 |  | 14.6 | 20.2
1.4 µg/mL (≈ 4.48 µM) | 20.1 µg/mL (≈ 64.5 µM) | > 10 µg/mL | COc1cc2c(c(OC)c1)CN(Cc1ccccc1)C(C)(C)C2 | > 90 µg/mL | > 64.5 |  |  | 
0.521 µg/mL (≈ 1.75 µM) | 22.7 µg/mL (≈ 76.3 µM) | 30 µg/mL (≈ 101 µM) | COc1cc(O)cc2c1CN(Cc1ccccc1)C(C)(C)C2 | 79.6 µg/mL (≈ 268 µM) | 153 |  |  | 
4.67 µg/mL (≈ 10.9 µM) | 44.8 µg/mL (≈ 104 µM) |  | COc1cc(OS(=O)(=O)C(F)(F)F)cc2c1CN(Cc1ccccc1)C(C)(C)C2 | > 90 µg/mL | > 19.2 | inactive |  | 

Second part, the compound before the results:

Compound | IC50 (Leishmania donovani [2]) | IC50 (Trypanosoma cruzi) | IC50 (Leishmania donovani [6]) | IC50 (L6) | selectivity ratio [1] | Activity (Leishmania donovani [3]) | selectivity ratio [4] | selectivity ratio [5]
COc1cc([C@@H]2c3cc4c(cc3[C@H](O)[C@H]3COC(=O)[C@H]23)OCO4)cc(OC)c1OC [PODOFILOX] |  |  |  | 0.006 µg/mL (≈ 0.0145 µM) |  |  |  | 
COc1cc(OC)c2c(c1Br)CC(C)(C)NC2 | 0.628 µg/mL (≈ 2.09 µM) | 40.7 µg/mL (≈ 136 µM) | > 10 µg/mL | > 90 µg/mL |  |  |  | 
COc1ccc(-c2c(OC)cc(OC)c3c2CC(C)(C)N=C3C)cc1 | > 5 µg/mL | 3.6 µg/mL (≈ 10.6 µM) | > 30 µg/mL | 43.4 µg/mL (≈ 128 µM) |  |  | 12.1 | 
COc1cc2c(c(OC)c1)C(C)=NC(C)(C)C2 | 4.06 µg/mL (≈ 17.4 µM) | 44.8 µg/mL (≈ 192 µM) | 18.2 µg/mL (≈ 78 µM) | > 90 µg/mL | > 22.2 |  |  | 
COc1ccc(-c2ccc(O)cc2CO)c2c1CNC(C)(C)C2 | 3.55 µg/mL (≈ 11.3 µM) | > 30 µg/mL | > 30 µg/mL | > 90 µg/mL |  |  |  | 
CCN(CC)CCCC(C)Nc1ccnc2cc(Cl)ccc12 (centres undefined) [CHLOROQUINE] | 0.23 µg/mL (≈ 0.719 µM) |  |  |  | 1090 |  |  | 
COc1ccc(I)c2c1CNC(C)(C)C2 | 0.341 µg/mL (≈ 1.08 µM) | 10 µg/mL (≈ 31.5 µM) |  | 83.9 µg/mL (≈ 265 µM) |  | inactive |  | 
COc1cc(OC)c2c(c1Br)CC(C)(C)N=C2C | 0.377 µg/mL (≈ 1.21 µM) | 19.8 µg/mL (≈ 63.4 µM) | 18.9 µg/mL (≈ 60.5 µM) | 57.5 µg/mL (≈ 184 µM) | 152 |  |  | 
COc1cccc2c1CNC(C)(C)C2 | > 5 µg/mL | 33 µg/mL (≈ 173 µM) |  | > 90 µg/mL |  | inactive |  | 
COc1cc(OC)c(-c2ccc(O)cc2)c2c1CNC(C)(C)C2 | > 5 µg/mL | 45.2 µg/mL (≈ 144 µM) | 12.8 µg/mL (≈ 40.7 µM) | 28.2 µg/mL (≈ 90 µM) |  |  |  | 
COc1cc(OC)c2c(c1I)CC(C)(C)NC2 | 0.463 µg/mL (≈ 1.33 µM) | 37.7 µg/mL (≈ 109 µM) | > 10 µg/mL | 33.2 µg/mL (≈ 95.6 µM) |  |  |  | 
O=C(Cn1ccnc1[N+](=O)[O-])NCc1ccccc1 [BENZNIDAZOLE] |  | 0.25 µg/mL (≈ 0.961 µM) |  |  |  |  | > 360 | 
COc1cc2c(c(OC)c1)CNC(C)(C)C2 | 3.46 µg/mL (≈ 15.6 µM) | > 90 µg/mL | > 30 µg/mL | > 90 µg/mL |  |  |  | 
